Mdm2 MdmX PPI: inhibitors of human Mdm2-MdmX association, primary screen, cell-based, luminescence, split luciferase, SaOS-2, uHTS | SaOS-2 split-luciferase Mdm2/MdmX complementation | AID 485346, 2010 | inhibition, % at 8 µM | Protein Mdm4 (Homo sapiens) + E3 ubiquitin-protein ligase Mdm2 (Homo sapiens), … | 330,000 tested, 3% active;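 active = inhibition of at least 50% at 8 µM in the primary screen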
Target sequence (O15151 whole entry, looked up): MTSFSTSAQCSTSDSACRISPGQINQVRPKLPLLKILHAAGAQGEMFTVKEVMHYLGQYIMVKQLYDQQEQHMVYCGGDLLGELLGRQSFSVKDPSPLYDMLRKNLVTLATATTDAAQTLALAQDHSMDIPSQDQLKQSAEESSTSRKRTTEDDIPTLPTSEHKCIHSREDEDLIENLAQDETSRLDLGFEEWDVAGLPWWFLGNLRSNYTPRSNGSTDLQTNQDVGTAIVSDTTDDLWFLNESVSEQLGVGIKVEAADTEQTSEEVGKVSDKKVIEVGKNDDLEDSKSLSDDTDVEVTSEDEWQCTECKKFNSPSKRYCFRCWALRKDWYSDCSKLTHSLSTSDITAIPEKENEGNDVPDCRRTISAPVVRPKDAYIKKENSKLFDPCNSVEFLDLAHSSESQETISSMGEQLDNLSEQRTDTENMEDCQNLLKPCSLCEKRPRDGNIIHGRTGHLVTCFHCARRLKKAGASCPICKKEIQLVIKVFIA
Target sequence (Q00987 whole entry, looked up): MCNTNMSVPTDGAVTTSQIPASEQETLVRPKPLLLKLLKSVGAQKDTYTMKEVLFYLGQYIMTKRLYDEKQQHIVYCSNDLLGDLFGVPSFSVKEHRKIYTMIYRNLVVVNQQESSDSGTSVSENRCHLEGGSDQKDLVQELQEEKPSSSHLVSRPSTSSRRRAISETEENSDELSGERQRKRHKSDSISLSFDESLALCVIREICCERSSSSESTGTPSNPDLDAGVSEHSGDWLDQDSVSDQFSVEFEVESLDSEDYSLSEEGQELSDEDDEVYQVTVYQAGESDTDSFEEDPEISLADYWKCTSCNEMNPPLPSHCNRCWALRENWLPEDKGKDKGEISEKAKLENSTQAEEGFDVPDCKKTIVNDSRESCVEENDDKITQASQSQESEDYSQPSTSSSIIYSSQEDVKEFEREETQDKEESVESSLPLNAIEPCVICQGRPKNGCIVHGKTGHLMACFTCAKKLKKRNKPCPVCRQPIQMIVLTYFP
Beta cell apopt: inhibitors of cytokine-induced beta cell apoptosis, primary screen, luminescence; INS-1E cytokine-induced death, ATP luminescence, 48 h; percent of positive-control rescue, neutral wells zero; protection from apoptosis, % (test concentration not listed); AID 435005, 2010; 300,000 tested, 0.8% active;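 active = Every replicate reaches about 75%, or at least half do and their mean reaches it too, limit read from the data; inconclusive = At least half of replicates reach the limit but their mean does not; inactive = Under half of replicates reach the limit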;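 also: higher means more ATP so stronger rescue from cytokine killing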
T cruzi inh: inhibitors of intracellular T. cruzi growth, primary screen, luminescence, NIH3T3 host cells; T. cruzi beta-gal in NIH3T3, 90 h; inhibition, % (test concentration not listed); 300,000 tested, 1.4% active;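 active = mean inhibition across valid replicates above about 55%, limit read from the data; inconclusive = mean below that limit but half or more replicates reach it; inactive = mean below it, under half of replicates reach it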;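 also: signal also drops with host cell toxicity which is not excluded here; higher percent means less beta-gal luminescence so fewer parasites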
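Assay system: NIH/3T3 host cells with β-galactosidase reporter T. cruzi; input: 5,000 host fibroblasts per well; compound: single 50 nL compound addition per well in DMSO; timing: ≥90 h infection period, 3 h prior cell attachment; measured by: GalScreen β-gal luminescence, detergent lysis, 60 min; evaluation: percent inhibition of parasite-derived β-gal signal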
Lmaj promast: Leishmania major promastigote growth inhibition, primary screen; Leishmania major promastigotes, resazurin fluorescence viability; inhibition, % at 10 µM; 200,000 tested, 9% active; AID 1063, 2008; in the data active = inhibition above about 50%;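 also: promastigotes grown with compound for 44 hours at 28 °C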
CSC inhib: cancer stem cell viability inhibitors, primary screen, luminescence. inhibition, % at 7.5 µM. cancer stem cell-like cells viability. AID 2717, 2010. 300,000 tested, 1.1% active; in the data active = inhibition above about 75%; inconclusive = no clear call, values can overlap the other calls; tested in HMLE shEcad cells
SKKanGAS inh: S. pyogenes SKKanGAS growth inhibitors in kanamycin, primary screen, streptokinase expression inhibitor project, SKKanGAS strain, BacTiter-Glo luminescence; 6 h; inhibition, % at 7.5 µM; 300,000 tested, 1.3% active; AID 1662, 2009;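 active = mean replicate score, as percent of positive control median, at least 50; inconclusive = mean below 50 but one replicate at or above 50; inactive = mean and every replicate below 50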;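 also: strain carries kanamycin resistance gene driven by streptokinase promoter and grows in 40 µg/ml kanamycin; loss of luminescence reflects streptokinase promoter inhibition or plain growth inhibition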
Lmaj promast 1uM: Leishmania major promastigote growth inhibition, confirmation, 1 µM repeat of primary hits; shares compounds with Lmaj promast; L. major promastigote growth, resazurin fluorescence, 48 h; inhibition, % at 1 µM; 1,100 tested, 13% active;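 active = inhibition above about 50% in both repeat tests, limit read from the data; inconclusive = one repeat under the set limit, the other over it; inactive = both repeats under the set limit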
Mdm2-MdmX conf: Mdm2-MdmX complex disruptors, retested hits, confirmation, luminescence, single concentration; inhibition, % at 8 µM; shares compounds with Mdm2 MdmX PPI; 10,000 tested, 55% active; Mdm2-MdmX binding, luminescent assay; AID 489028, 2010; in the data active = inhibition above about 40%
Full FLuc ctr: full-length luciferase signal inhibition, confirmation, counter-screen for Mdm2/MdmX interaction inhibitor project, cell-based, single concentration, SaOS-2; inhibition, % at 8 µM; 6,200 tested, 77% active; SaOS-2 full-length luciferase counterscreen, luminescence; shares compounds with Mdm2 MdmX PPI;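 active = mean inhibition at 8 µM reaching about 37%, which flags the compound as non-specific, limit read from the data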;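 also: p53-null SaOS-2 cells with luciferase driven by a doxycycline-inducible promoter; compound on cells about two nights before reading with doxycycline added after day one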
Each line names hits and unclear results; the compound was inactive in the other large screens (follow-up assays come after a bar, where shown). In the library only some 9.4% were active in any assay of this set; here they are far more common.

N=c1c(-c2nc3ccccc3[nH]2)cc(C(=O)c2cccs2)nn1-c1ccc(Cl)cc1	Mdm2 MdmX PPI 62.8, Lmaj promast 91.4 | Lmaj promast 1uM inactive | Mdm2-MdmX conf inactive
CC1=CC(C)(C)Nc2ccc(OC(=O)c3ccco3)cc21	Mdm2 MdmX PPI 72.1, Lmaj promast 100.6 | Lmaj promast 1uM inactive | Mdm2-MdmX conf inactive
CCOC(=O)N1CCN(c2c(F)cc3[nH]c(=S)[nH]c3c2Br)CC1	Mdm2 MdmX PPI 61.5, Lmaj promast 50.9 (no result: CSC inhib) | Lmaj promast 1uM inactive | Mdm2-MdmX conf 58.2 | Full FLuc ctr 47.5
CCOC(=O)c1c(C)oc2c1C(=O)c1ccccc1C2=O	Mdm2 MdmX PPI 53.7, Beta cell apopt 84.2, Lmaj promast 97.9, CSC inhib 85.1 (no result: SKKanGAS inh) | Lmaj promast 1uM inactive | Mdm2-MdmX conf inactive
CCc1ccc(C(=O)NNc2cc(Cl)cc(Cl)c2)cc1	none (no result: T cruzi inh, Lmaj promast)
O=C(NC(=S)Nc1ccccc1N1CCCC1)c1ccc([N+](=O)[O-])cc1	none (no result: Beta cell apopt)
CCOc1ccccc1NC(=O)C(=O)N/N=C/c1cc(Br)ccc1O	Mdm2 MdmX PPI 75.9, Beta cell apopt 88.4, T cruzi inh 62.5, Lmaj promast 99.8 | Lmaj promast 1uM inactive | Mdm2-MdmX conf 83.3 | Full FLuc ctr 39.1
COc1ccc(/C=C/c2cc[n+](C(=O)Cc3ccccc3)cc2)cc1	Mdm2 MdmX PPI 62.7, Lmaj promast 100.4 (no result: T cruzi inh, SKKanGAS inh) | Lmaj promast 1uM 97.9 | Mdm2-MdmX conf 52.5 | Full FLuc ctr 44.8
C1CCC(C(CC2CCCCN2)C2CCCCC2)CC1 (stereo not given)	Mdm2 MdmX PPI 99.6, Beta cell apopt 90.4, T cruzi inh 56.4, Lmaj promast 100.5, CSC inhib 99.4 | Lmaj promast 1uM inactive | Mdm2-MdmX conf 99.3 | Full FLuc ctr inactive
c1cncc(C2Nc3ccccc3-c3nc4ccccc4n32)c1 (stereo not given)	Mdm2 MdmX PPI 52.7, Lmaj promast 85.8 | Lmaj promast 1uM inconclusive | Mdm2-MdmX conf 51.7 | Full FLuc ctr 63.5
NC(=O)c1ccccc1Nc1nc(NCCO)nc(N2CCCC2)n1	none (no result: Lmaj promast)
Cc1[nH]c2c(ccc3ccccc32)c1C1C(CCN)C1(C)C (stereo not given)	Mdm2 MdmX PPI 60.9, Beta cell apopt inconclusive, T cruzi inh 64.8, Lmaj promast 100.4 | Lmaj promast 1uM inactive | Mdm2-MdmX conf 40.3 | Full FLuc ctr 77.1
CCc1ccc(NSc2ccccc2[N+](=O)[O-])cc1	Mdm2 MdmX PPI 50.3, Lmaj promast 98.7, SKKanGAS inh 76.0 | Lmaj promast 1uM 71.4 | Mdm2-MdmX conf 41.9 | Full FLuc ctr 64.8
Cc1cc(C)n(C(=O)c2c([N+](=O)[O-])cnn2C)n1	none
O=C1CNC(=O)/C(=C/c2ccco2)N1	none
O=C(COC(=O)Cc1cccc(C(F)(F)F)c1)Nc1ccc2[nH]c(=O)[nH]c2c1	none (no result: Beta cell apopt, Lmaj promast)
CCOC(=O)C1(N(CC)CC)Sc2cc(C)ccc2NC1=O (stereo not given)	Mdm2 MdmX PPI 68.1, Lmaj promast 93.8 | Lmaj promast 1uM inactive | Mdm2-MdmX conf 68.6 | Full FLuc ctr 52.2
COCCn1c(SCC(=O)Nc2ccc3[nH]c(=O)[nH]c3c2)nc2ccccc21	none (no result: T cruzi inh, Lmaj promast, SKKanGAS inh)
COc1cc(/C=C2/SC(=S)N(Cc3ccccc3)C2=O)ccc1OCC(=O)O	none (no result: Lmaj promast)
Cc1nc(SC(C)C(=O)NC2CCCC2)c2ccccc2n1 (stereo not given)	none (no result: T cruzi inh, Lmaj promast, CSC inhib, SKKanGAS inh)
Cn1nccc1C(=O)OCC(=O)Nc1nc(-c2ccccc2)cs1	none (no result: SKKanGAS inh)
O=C(NCc1cccnc1)c1ccc(COc2ccc(Cl)cc2)cc1	none
CCN(CC)CCn1c2ccccc2c2cnc(N)c(C#N)c21	Mdm2 MdmX PPI 62.6, Beta cell apopt 92.9, T cruzi inh 65.2, Lmaj promast 100.3 | Lmaj promast 1uM inactive | Mdm2-MdmX conf inactive
COC(=O)c1ccc(Sc2nnnn2-c2ccccc2)c([N+](=O)[O-])c1	Mdm2 MdmX PPI 68.0, Lmaj promast 99.5 | Lmaj promast 1uM inactive | Mdm2-MdmX conf 49.3 | Full FLuc ctr inactive
Cc1ccc(C(C(=O)NC2CCCCC2)N(Cc2cccnc2)C(=O)c2csnn2)cc1 (stereo not given)	none (no result: Lmaj promast)
CC(=O)c1sc2nsc(SCCN3CCCC3)c2c1N	none (no result: Lmaj promast)
Cc1c(Cl)c([N+](=O)[O-])nn1CC(=O)N1CCN(C23CC4CC(CC(C4)C2)C3)CC1	none (no result: Lmaj promast, CSC inhib)
O=C1C(=O)N(CCS(=O)(=O)c2ccccc2)c2ccc(Cl)cc21	none (no result: Lmaj promast)
COCc1[nH]nc2c1C(c1ccsc1)C(C#N)=C(N)O2 (stereo not given)	none
O=C1C(=O)c2c(C(=O)c3ccccc3)coc2-c2ccccc21	Mdm2 MdmX PPI 100.3, Beta cell apopt 101.4, T cruzi inh 58.0, Lmaj promast 100.4 | Lmaj promast 1uM 61.2 | Mdm2-MdmX conf inactive
O=C(COC(=O)C12CC3CC(CC(O)(C3)C1)C2)Nc1cccc(Br)c1	none (no result: Beta cell apopt, T cruzi inh, Lmaj promast, CSC inhib, SKKanGAS inh)
CCCCCCCCC[n+]1cccc2c3ccccc3ccc21	Mdm2 MdmX PPI 90.8, Beta cell apopt 111.1, T cruzi inh 59.0, Lmaj promast 100.7 | Lmaj promast 1uM 100.6 | Mdm2-MdmX conf 86.7 | Full FLuc ctr 57.4
Cc1ccc(-n2cccc2C(=S)N=P(N(C)C)(N(C)C)N(C)C)cc1	Mdm2 MdmX PPI 72.1, Beta cell apopt 102.1, T cruzi inh 59.1, Lmaj promast 56.7 | Lmaj promast 1uM inactive | Mdm2-MdmX conf 50.3 | Full FLuc ctr 51.5
CC1(C)CC(=O)C2=C(C1)NC1=C(C(=O)c3ccccc31)C2c1cccnc1 (stereo not given)	none
COC(=O)c1ccc2c(c1)C(C)(C)C(/C=C/c1ccc(OC)c(OC)c1OC)=[N+]2C	Mdm2 MdmX PPI 100.6, Beta cell apopt 107.3, Lmaj promast 100.6 (no result: T cruzi inh) | Lmaj promast 1uM 101.2 | Mdm2-MdmX conf 78.2 | Full FLuc ctr 51.3
CCn1cc(C(=O)NCCCN2CCCC(C)C2)c(=O)c2cc(S(=O)(=O)N(C)C3CCCCC3)ccc21 (stereo not given)	none (no result: Lmaj promast)
Cc1ccc(C(C)C)c(OCc2nn(CC(=O)c3ccc(Cl)cc3)c3[n+]2CCCCC3)c1	Mdm2 MdmX PPI 97.1, Beta cell apopt 136.1, T cruzi inh 86.4, Lmaj promast 98.0, CSC inhib inconclusive | Lmaj promast 1uM inactive | Mdm2-MdmX conf 73.7 | Full FLuc ctr inactive
COC(=O)c1cccc2c1-c1ccccc1/C2=N/O	Mdm2 MdmX PPI 83.5, Lmaj promast 70.1 | Lmaj promast 1uM inactive | Mdm2-MdmX conf 75.5 | Full FLuc ctr 37.3

Screens from PubChem.
